Laboratory results reported in ChEMBL document CHEMBL1765016, “Indolylarylsulfones as HIV-1 non-nucleoside reverse transcriptase inhibitors: new cyclic substituents at indole-2-carboxamide” (J Med Chem, 2011).

system: not listed separately; assay: Selectivity index, CC50 for human CEM cells to IC50 for HIV1 3B; format: functional, CCRF-CEM; details: not given
In short: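 Ratio of CC₅₀ (Coulter count, mock-infected CEM) to EC₅₀ (CEM, HIV-1 IIIB, microscopic syncytia scoring at day 4).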

SMILES | Selectivity Index
Cc1cc(C)cc(S(=O)(=O)c2c(C(=O)NCCN3CCOCC3)[nH]c3ccc(Br)cc23)c1 | 2406
Cc1cc(C)cc(S(=O)(=O)c2c(C(=O)NCCOc3ccccc3)[nH]c3ccc(Cl)c(F)c23)c1 | 549
Cc1cc(C)cc(S(=O)(=O)c2c(C(=O)NCN3CCOCC3)[nH]c3ccc(Br)cc23)c1 | 10294
Cc1cc(C)cc(S(=O)(=O)c2c(C(=O)NCCN3CCCC3)[nH]c3ccc([N+](=O)[O-])cc23)c1 | 1313
Cc1cc(C)cc(S(=O)(=O)c2c(C(=O)NCN3CCCCC3)[nH]c3ccc(Br)cc23)c1 | 2703
Cc1cc(C)cc(S(=O)(=O)c2c(C(=O)NCCN3CCOCC3)[nH]c3ccc(Cl)cc23)c1 | 5682
Cc1cc(C)cc(S(=O)(=O)c2c(C(=O)NCN3CCCCC3)[nH]c3ccc(Cl)c(F)c23)c1 | 8205
Cc1cc(C)cc(S(=O)(=O)c2c(C(=O)NCCOc3ccccc3)[nH]c3ccc(Br)cc23)c1 | >17241
Cc1cc(C)cc(S(=O)(=O)c2c(C(=O)NCCc3ccccc3)[nH]c3ccc([N+](=O)[O-])cc23)c1 | >72529
O=C1Nc2ccc(Cl)cc2[C@@](C#CC2CC2)(C(F)(F)F)O1 [EFAVIRENZ] | >6667
Cc1cc(C)cc(S(=O)(=O)c2c(C(=O)NCCn3cccc3)[nH]c3ccc(Cl)c(F)c23)c1 | 1782

system: not listed separately; assay: Cytotoxicity against human CEM cells by coulter counter analysis; format: cell-based; details: CEM (CCRF-CEM) cells
In short: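 Mock-infected CEM cultures with compound, cell number counted by Coulter counter as percent of untreated control. CC₅₀ (50% reduction in proliferation) was read from plots against concentration. Values are means of two experiments in triplicate.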

SMILES | CC50 [µM]
Cc1cc(C)cc(S(=O)(=O)c2c(C(=O)NCCN3CCOCC3)[nH]c3ccc(Br)cc23)c1 | 409
Cc1cc(C)cc(S(=O)(=O)c2c(C(=O)NCCOc3ccccc3)[nH]c3ccc(Cl)c(F)c23)c1 | 11
Cc1cc(C)cc(S(=O)(=O)c2c(C(=O)NCN3CCOCC3)[nH]c3ccc(Br)cc23)c1 | 35
Cc1cc(C)cc(S(=O)(=O)c2c(C(=O)NCCN3CCCC3)[nH]c3ccc([N+](=O)[O-])cc23)c1 | 21
Cc1cc(C)cc(S(=O)(=O)c2c(C(=O)NCN3CCCCC3)[nH]c3ccc(Br)cc23)c1 | 10
Cc1cc(C)cc(S(=O)(=O)c2c(C(=O)NCCN3CCOCC3)[nH]c3ccc(Cl)cc23)c1 | 50
Cc1cc(C)cc(S(=O)(=O)c2c(C(=O)NCN3CCCCC3)[nH]c3ccc(Cl)c(F)c23)c1 | 32
Cc1cc(C)cc(S(=O)(=O)c2c(C(=O)NCCOc3ccccc3)[nH]c3ccc(Br)cc23)c1 | > 500
Cc1cc(C)cc(S(=O)(=O)c2c(C(=O)NCCc3ccccc3)[nH]c3ccc([N+](=O)[O-])cc23)c1 | > 500
O=C1Nc2ccc(Cl)cc2[C@@](C#CC2CC2)(C(F)(F)F)O1 [EFAVIRENZ] | > 10000
Cc1cc(C)cc(S(=O)(=O)c2c(C(=O)NCCn3cccc3)[nH]c3ccc(Cl)c(F)c23)c1 | 9.8

system: Human immunodeficiency virus 2; assay: Antiviral activity against HIV2 isolate ROD infected in human CEM cells assessed as inhibition of virus-induced cytopathicity after 4 days by microscopic analysis; format: functional, organism-based; details: Human immunodeficiency virus 2, ISOLATE ROD, CCRF-CEM, 96 h
In short: (§1)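 CEM cells (~3 × 10⁵ cells/mL) infected with ~100 CCID₅₀ virus per mL, seeded into wells with compound dilutions. Syncytia (giant cell) formation scored microscopically after 4 days at 37 °C. EC₅₀ is the concentration protecting cells by 50%. Values are means of two experiments in triplicate.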

SMILES | EC50 [µM]
Cc1cc(C)cc(S(=O)(=O)c2c(C(=O)NCCN3CCOCC3)[nH]c3ccc(Br)cc23)c1 | > 50
Cc1cc(C)cc(S(=O)(=O)c2c(C(=O)NCCOc3ccccc3)[nH]c3ccc(Cl)c(F)c23)c1 | > 2
Cc1cc(C)cc(S(=O)(=O)c2c(C(=O)NCN3CCOCC3)[nH]c3ccc(Br)cc23)c1 | > 10
Cc1cc(C)cc(S(=O)(=O)c2c(C(=O)NCCN3CCCC3)[nH]c3ccc([N+](=O)[O-])cc23)c1 | > 10
Cc1cc(C)cc(S(=O)(=O)c2c(C(=O)NCN3CCCCC3)[nH]c3ccc(Br)cc23)c1 | > 2
Cc1cc(C)cc(S(=O)(=O)c2c(C(=O)NCCN3CCOCC3)[nH]c3ccc(Cl)cc23)c1 | > 2
Cc1cc(C)cc(S(=O)(=O)c2c(C(=O)NCN3CCCCC3)[nH]c3ccc(Cl)c(F)c23)c1 | > 10
Cc1cc(C)cc(S(=O)(=O)c2c(C(=O)NCCOc3ccccc3)[nH]c3ccc(Br)cc23)c1 | > 25
Cc1cc(C)cc(S(=O)(=O)c2c(C(=O)NCCc3ccccc3)[nH]c3ccc([N+](=O)[O-])cc23)c1 | > 50
O=C1Nc2ccc(Cl)cc2[C@@](C#CC2CC2)(C(F)(F)F)O1 [EFAVIRENZ] | > 10
Cc1cc(C)cc(S(=O)(=O)c2c(C(=O)NCCn3cccc3)[nH]c3ccc(Cl)c(F)c23)c1 | > 10

system: Human immunodeficiency virus 1; assay: Antiviral activity against wild type HIV1 3B infected in human CEM cells assessed as inhibition of virus-induced cytopathicity after 4 days by microscopic analysis; format: functional, organism-based; details: Human immunodeficiency virus 1, 3B, CCRF-CEM, 96 h; in short: as §1

SMILES | EC50 [µM]
Cc1cc(C)cc(S(=O)(=O)c2c(C(=O)NCCN3CCOCC3)[nH]c3ccc(Br)cc23)c1 | 0.17
Cc1cc(C)cc(S(=O)(=O)c2c(C(=O)NCCOc3ccccc3)[nH]c3ccc(Cl)c(F)c23)c1 | 0.019
Cc1cc(C)cc(S(=O)(=O)c2c(C(=O)NCN3CCOCC3)[nH]c3ccc(Br)cc23)c1 | 0.0034
Cc1cc(C)cc(S(=O)(=O)c2c(C(=O)NCCN3CCCC3)[nH]c3ccc([N+](=O)[O-])cc23)c1 | 0.016
Cc1cc(C)cc(S(=O)(=O)c2c(C(=O)NCN3CCCCC3)[nH]c3ccc(Br)cc23)c1 | 0.0037
Cc1cc(C)cc(S(=O)(=O)c2c(C(=O)NCCN3CCOCC3)[nH]c3ccc(Cl)cc23)c1 | 0.0088
Cc1cc(C)cc(S(=O)(=O)c2c(C(=O)NCN3CCCCC3)[nH]c3ccc(Cl)c(F)c23)c1 | 0.0039
Cc1cc(C)cc(S(=O)(=O)c2c(C(=O)NCCOc3ccccc3)[nH]c3ccc(Br)cc23)c1 | 0.029
Cc1cc(C)cc(S(=O)(=O)c2c(C(=O)NCCc3ccccc3)[nH]c3ccc([N+](=O)[O-])cc23)c1 | 0.0068
O=C1Nc2ccc(Cl)cc2[C@@](C#CC2CC2)(C(F)(F)F)O1 [EFAVIRENZ] | 0.0015
Cc1cc(C)cc(S(=O)(=O)c2c(C(=O)NCCn3cccc3)[nH]c3ccc(Cl)c(F)c23)c1 | 0.0055

biological target: Human immunodeficiency virus type 1 reverse transcriptase (Human immunodeficiency virus 1, UniProt Q72547, L100I); assay: Inhibition of HIV1 reverse transcriptase L100I mutant expressed in Escherichia coli assessed as incorporation of [3H]dTTP into poly(rA)/oligo(dT) by scintillation counting; details: not given
In short: (§2)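 The RT was recombinant p66(His)/p51 heterodimer, mutant form, expressed in E. coli. TCA-precipitable radioactivity on GF/C filters was read by scintillation. IC50 is the concentration giving 50% inhibition.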

SMILES | IC50 [µM]
Cc1cc(C)cc(S(=O)(=O)c2c(C(=O)NCCN3CCOCC3)[nH]c3ccc(Br)cc23)c1 | 0.108
Cc1cc(C)cc(S(=O)(=O)c2c(C(=O)NCCOc3ccccc3)[nH]c3ccc(Cl)c(F)c23)c1 | 0.068
Cc1cc(C)cc(S(=O)(=O)c2c(C(=O)NCN3CCOCC3)[nH]c3ccc(Br)cc23)c1 | 0.1
Cc1cc(C)cc(S(=O)(=O)c2c(C(=O)NCCN3CCCC3)[nH]c3ccc([N+](=O)[O-])cc23)c1 | 0.594
Cc1cc(C)cc(S(=O)(=O)c2c(C(=O)NCN3CCCCC3)[nH]c3ccc(Br)cc23)c1 | 0.019
Cc1cc(C)cc(S(=O)(=O)c2c(C(=O)NCCN3CCOCC3)[nH]c3ccc(Cl)cc23)c1 | 0.225
Cc1cc(C)cc(S(=O)(=O)c2c(C(=O)NCCOc3ccccc3)[nH]c3ccc(Br)cc23)c1 | > 40
Cc1cc(C)cc(S(=O)(=O)c2c(C(=O)NCCc3ccccc3)[nH]c3ccc([N+](=O)[O-])cc23)c1 | 0.04
Cc1cc(C)cc(S(=O)(=O)c2c(C(=O)NCCn3cccc3)[nH]c3ccc(Cl)c(F)c23)c1 | 0.03

biological target: Human immunodeficiency virus type 1 reverse transcriptase (Human immunodeficiency virus 1, UniProt Q72547); assay: Inhibition of HIV1 wild type reverse transcriptase expressed in Escherichia coli assessed as incorporation of [3H]dTTP into poly(rA)/oligo(dT) by scintillation counting; details: not given
In short: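 Template was poly(rA)/oligo(dT) 10:1 (0.3 μM 3′-OH ends) with 10 μM [³H]dTTP, at 37 °C. TCA-precipitable counts were taken on GF/C filters. IC₅₀ is 50% inhibition of RT activity.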

SMILES | IC50 [µM]
Cc1cc(C)cc(S(=O)(=O)c2c(C(=O)NCCN3CCOCC3)[nH]c3ccc(Br)cc23)c1 | 0.063
Cc1cc(C)cc(S(=O)(=O)c2c(C(=O)NCCOc3ccccc3)[nH]c3ccc(Cl)c(F)c23)c1 | 0.066
Cc1cc(C)cc(S(=O)(=O)c2c(C(=O)NCN3CCOCC3)[nH]c3ccc(Br)cc23)c1 | 0.168
Cc1cc(C)cc(S(=O)(=O)c2c(C(=O)NCCN3CCCC3)[nH]c3ccc([N+](=O)[O-])cc23)c1 | 0.28
Cc1cc(C)cc(S(=O)(=O)c2c(C(=O)NCN3CCCCC3)[nH]c3ccc(Br)cc23)c1 | 0.03
Cc1cc(C)cc(S(=O)(=O)c2c(C(=O)NCCN3CCOCC3)[nH]c3ccc(Cl)cc23)c1 | 0.099
Cc1cc(C)cc(S(=O)(=O)c2c(C(=O)NCCOc3ccccc3)[nH]c3ccc(Br)cc23)c1 | 4.72
Cc1cc(C)cc(S(=O)(=O)c2c(C(=O)NCCc3ccccc3)[nH]c3ccc([N+](=O)[O-])cc23)c1 | 0.06
Cc1cc(C)cc(S(=O)(=O)c2c(C(=O)NCCn3cccc3)[nH]c3ccc(Cl)c(F)c23)c1 | 0.018

biological target: Human immunodeficiency virus type 1 reverse transcriptase (Human immunodeficiency virus 1, UniProt Q72547, Y181I); assay: Inhibition of HIV1 reverse transcriptase Y181I mutant expressed in Escherichia coli assessed as incorporation of [3H]dTTP into poly(rA)/oligo(dT) by scintillation counting; details: not given; in short: as §2

SMILES | IC50 [µM]
Cc1cc(C)cc(S(=O)(=O)c2c(C(=O)NCCN3CCOCC3)[nH]c3ccc(Br)cc23)c1 | > 40
Cc1cc(C)cc(S(=O)(=O)c2c(C(=O)NCCOc3ccccc3)[nH]c3ccc(Cl)c(F)c23)c1 | > 40
Cc1cc(C)cc(S(=O)(=O)c2c(C(=O)NCN3CCOCC3)[nH]c3ccc(Br)cc23)c1 | 4.3
Cc1cc(C)cc(S(=O)(=O)c2c(C(=O)NCCN3CCCC3)[nH]c3ccc([N+](=O)[O-])cc23)c1 | > 40
Cc1cc(C)cc(S(=O)(=O)c2c(C(=O)NCN3CCCCC3)[nH]c3ccc(Br)cc23)c1 | 0.497
Cc1cc(C)cc(S(=O)(=O)c2c(C(=O)NCCN3CCOCC3)[nH]c3ccc(Cl)cc23)c1 | > 40
Cc1cc(C)cc(S(=O)(=O)c2c(C(=O)NCCOc3ccccc3)[nH]c3ccc(Br)cc23)c1 | > 40
Cc1cc(C)cc(S(=O)(=O)c2c(C(=O)NCCc3ccccc3)[nH]c3ccc([N+](=O)[O-])cc23)c1 | > 40
Cc1cc(C)cc(S(=O)(=O)c2c(C(=O)NCCn3cccc3)[nH]c3ccc(Cl)c(F)c23)c1 | 3.7

biological target: Human immunodeficiency virus type 1 reverse transcriptase (Human immunodeficiency virus 1, UniProt Q72547, K103N); assay: Inhibition of HIV1 reverse transcriptase K103N mutant expressed in Escherichia coli assessed as incorporation of [3H]dTTP into poly(rA)/oligo(dT) by scintillation counting; details: not given; in short: as §2

SMILES | IC50 [µM]
Cc1cc(C)cc(S(=O)(=O)c2c(C(=O)NCCN3CCOCC3)[nH]c3ccc(Br)cc23)c1 | 1.36
Cc1cc(C)cc(S(=O)(=O)c2c(C(=O)NCCOc3ccccc3)[nH]c3ccc(Cl)c(F)c23)c1 | 18.5
Cc1cc(C)cc(S(=O)(=O)c2c(C(=O)NCN3CCOCC3)[nH]c3ccc(Br)cc23)c1 | 0.863
Cc1cc(C)cc(S(=O)(=O)c2c(C(=O)NCCN3CCCC3)[nH]c3ccc([N+](=O)[O-])cc23)c1 | 1.35
Cc1cc(C)cc(S(=O)(=O)c2c(C(=O)NCN3CCCCC3)[nH]c3ccc(Br)cc23)c1 | 0.125
Cc1cc(C)cc(S(=O)(=O)c2c(C(=O)NCCN3CCOCC3)[nH]c3ccc(Cl)cc23)c1 | 6.68
Cc1cc(C)cc(S(=O)(=O)c2c(C(=O)NCCOc3ccccc3)[nH]c3ccc(Br)cc23)c1 | > 40
Cc1cc(C)cc(S(=O)(=O)c2c(C(=O)NCCc3ccccc3)[nH]c3ccc([N+](=O)[O-])cc23)c1 | > 40
Cc1cc(C)cc(S(=O)(=O)c2c(C(=O)NCCn3cccc3)[nH]c3ccc(Cl)c(F)c23)c1 | 0.17
